Legend:
[1] = Clinical pharmacokinetics of PU-H71 in plasma and urine; format: in vivo, human; details: for Urinary excretion: 1-h i.v. infusion
Outline: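 Patients with refractory solid tumors received the test compound (10–470 mg/m2) as a 1-h i.v. infusion. Heparinised blood was drawn on cycle 1 day 1 pre-infusion, 30 min after start, 5 min before end, and 1.5–24 h after start. Plasma was stored at −70 °C. Urine was collected every void on day 1. Plasma was acetonitrile-precipitated with deuterated internal standard and run on HPLC/MS against a control-plasma standard curve. Cmax/Tmax were taken by inspection and AUC by trapezoidal rule.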

[2] = test system: patients with advanced solid tumors; details: human, in vivo
refractory solid tumors = assay: Clinical response by RECIST 1.1; format: in vivo, human
Outline: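 Adults (≥18 y) with solid tumors refractory to or lacking standard therapy received the test compound i.v. over 1 h on days 1 and 8 of 21-day cycles. Doses were 10–470 mg/m2/day, escalated by modified accelerated titration and then 3+3. Response was assessed by RECIST criteria in evaluable patients.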

[3] = test system: human liver microsomal fractions; assay: In vitro metabolism in liver microsomes or S9 fractions; format: in vitro ADME
Outline: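 Test compound at 1 and 10 μM was incubated with human liver microsomes or S9 fraction (0.5 mg protein/mL) with 1 mM NADPH and 3.3 mM […] in 100 mM phosphate, pH 7.4, at 37 °C with shaking. For O-methylation, 0.1 mM S-adenosyl methionine was added. Aliquots were processed like plasma and analysed by LC/MS.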

[4] = test system: Bcl-6-dependent diffuse large B-cell lymphoma (DLBCL), hepatocellular carcinoma (HCC), and breast cancer cell lines; details: preclinical studies, through induction of apoptosis; cited from earlier work
[5] = test system: mouse xenografts of triple negative breast cancer, lymphoma, myeloma, pancreatic, and hepatocellular carcinoma; details: preclinical mouse xenografts; cited from earlier work
[6] = PU-H71 metabolites in patient plasma; format: in vivo, human; details: aliquot of patient plasma, Fig. 5a
[7] = 14 patients evaluable of 17 enrolled

For CC(C)NCCCn1c(Sc2cc3c(cc2I)OCO3)nc2c(N)ncnc21 [PU-H71, 6-amino-8-[(6-iodo-1,3-benzodioxol-5-yl)thio]-N-(1-methylethyl)-9H–purine-9-propanamine], which “dependency of T1/2 to dose level” value ([1]; 10 to 470 mg/m^2) is on record?
The value was “no dependency to dose level”.

And the “fraction of total AUC (± SD) during the infusion” value ([1]; all dose levels)?
Its value is 19.6% ± 11.3%.

What about the Urinary excretion ([1]; dose level 1 (10 mg/m^2), day 1, 1 patient) of the same compound?
The Urinary excretion was 5.5%.

And the Urinary excretion ([1]; dose level 4 (60 mg/m^2), day 1, 1 patient)?
The Urinary excretion was 8.8%.

What about the Urinary excretion ([1]; dose level 5 (80 mg/m^2), day 1, mean ± SD of 2 patients) of the same compound?
The Urinary excretion was 6.7 ± 1.3%.

And the Urinary excretion ([1]; dose level 6 (110 mg/m^2), day 1, mean ± SD of 3 patients)?
The Urinary excretion was 6.7 ±4.6%.

What about the Urinary excretion ([1]; dose level 7 (150 mg/m^2), day 1, 1 patient) of the same compound?
The Urinary excretion was 8.1%.

And the Urinary excretion ([1]; dose level 8 (200 mg/m^2), day 1, mean ± SD of 2 patients)?
Its Urinary excretion is 6.0 ± 4.2%.

What about the Urinary excretion ([1]; dose level 9 (266 mg/m^2), day 1, 1 patient) of the same compound?
The Urinary excretion was 5.4%.

And the Urinary excretion ([1]; dose level 10 (354 mg/m^2), day 1, mean ± SD of 3 patients)?
Its Urinary excretion is 8.6 ± 4.6%.

And the Urinary excretion ([1]; dose level 11 (470 mg/m^2), day 1, 1 patient)?
The Urinary excretion was 5.7%.

And the Tmax ([1]; human, plasma, intravenous)?
The Tmax was ≤ 1 h.

What about the half-life ([1]; human, plasma, intravenous) of the same compound?
Its half-life is 2.7 to 19.8 h.

What about the half-life ([1]; human, plasma, iv) of the same compound?
Its half-life is 8.4 ± 3.6 h.

And the AUC(0-inf) ([1]; human, plasma, iv, 10 mg/m^2)?
Its AUC(0-inf) is 0.517 µM·h.

And the AUC(0-t) ([1]; human, plasma, iv, 10 mg/m^2)?
Its AUC(0-t) is 0.45 µM·h.

What about the Cmax ([1]; human, plasma, iv, 10 mg/m^2) of the same compound?
Its Cmax is 0.2 µM.

What about the clearance ([1]; human, plasma, iv, 10 mg/m^2) of the same compound?
Its clearance is 17.2 mL/min/kg.

What about the half-life ([1]; human, plasma, iv, 10 mg/m^2) of the same compound?
Its half-life is 2.7 h.

What about the AUC(0-inf) ([1]; human, plasma, iv, 20 mg/m^2) of the same compound?
Its AUC(0-inf) is 1.67 µM·h.

What about the AUC(0-t) ([1]; human, plasma, iv, 20 mg/m^2) of the same compound?
The AUC(0-t) was 1.23 µM·h.

What about the Cmax ([1]; human, plasma, iv, 20 mg/m^2) of the same compound?
The Cmax was 0.3 µM.

What about the clearance ([1]; human, plasma, iv, 20 mg/m^2) of the same compound?
Its clearance is 10.5 mL/min/kg.

And the half-life ([1]; human, plasma, iv, 20 mg/m^2)?
The half-life was 10.5 h.

And the half-life ([1]; human, plasma, iv, 40 mg/m^2)?
The half-life was 9.2 h.

And the AUC(0-inf) ([1]; human, plasma, iv, 60 mg/m^2)?
Its AUC(0-inf) is 5.02 µM·h.

And the AUC(0-t) ([1]; human, plasma, iv, 60 mg/m^2)?
Its AUC(0-t) is 4.55 µM·h.

And the Cmax ([1]; human, plasma, iv, 60 mg/m^2)?
Its Cmax is 1.3 µM.

What about the clearance ([1]; human, plasma, iv, 60 mg/m^2) of the same compound?
The clearance was 10.5 mL/min/kg.

And the half-life ([1]; human, plasma, iv, 60 mg/m^2)?
The half-life was 6.1 h.

What about the AUC(0-inf) ([1]; human, plasma, iv, 80 mg/m^2) of the same compound?
Its AUC(0-inf) is 16.8 µM·h.

And the AUC(0-t) ([1]; human, plasma, iv, 80 mg/m^2)?
Its AUC(0-t) is 15 µM·h.

And the Cmax ([1]; human, plasma, iv, 80 mg/m^2)?
Its Cmax is 5.7 ± 0.1 µM.

And the clearance ([1]; human, plasma, iv, 80 mg/m^2)?
The clearance was 4.17 mL/min/kg.

And the half-life ([1]; human, plasma, iv, 80 mg/m^2)?
The half-life was 6.7 ± 0.1 h.

And the AUC(0-inf) ([1]; human, plasma, iv, 110 mg/m^2)?
The AUC(0-inf) was 22.9 µM·h.

And the AUC(0-t) ([1]; human, plasma, iv, 110 mg/m^2)?
Its AUC(0-t) is 19.8 µM·h.

And the Cmax ([1]; human, plasma, iv, 110 mg/m^2)?
Its Cmax is 7.3 ± 2.4 µM.

What about the clearance ([1]; human, plasma, iv, 110 mg/m^2) of the same compound?
The clearance was 4.67 mL/min/kg.

And the half-life ([1]; human, plasma, iv, 110 mg/m^2)?
The half-life was 7.6 ± 0.2 h.

What about the AUC(0-inf) ([1]; human, plasma, iv, 150 mg/m^2) of the same compound?
Its AUC(0-inf) is 29.5 µM·h.

And the AUC(0-t) ([1]; human, plasma, iv, 150 mg/m^2)?
The AUC(0-t) was 25.6 µM·h.

And the Cmax ([1]; human, plasma, iv, 150 mg/m^2)?
Its Cmax is 8.7 µM.

And the clearance ([1]; human, plasma, iv, 150 mg/m^2)?
The clearance was 4.5 mL/min/kg.

What about the half-life ([1]; human, plasma, iv, 150 mg/m^2) of the same compound?
Its half-life is 7.2 h.

And the AUC(0-inf) ([1]; human, plasma, iv, 200 mg/m^2)?
The AUC(0-inf) was 41.3 µM·h.

What about the AUC(0-t) ([1]; human, plasma, iv, 200 mg/m^2) of the same compound?
The AUC(0-t) was 34.8 µM·h.

And the Cmax ([1]; human, plasma, iv, 200 mg/m^2)?
Its Cmax is 8 ± 4.5 µM.

What about the clearance ([1]; human, plasma, iv, 200 mg/m^2) of the same compound?
The clearance was 4.33 mL/min/kg.

What about the half-life ([1]; human, plasma, iv, 200 mg/m^2) of the same compound?
The half-life was 7.1 ± 0.5 h.

What about the AUC(0-inf) ([1]; human, plasma, iv, 266 mg/m^2) of the same compound?
The AUC(0-inf) was 90.8 µM·h.

What about the AUC(0-t) ([1]; human, plasma, iv, 266 mg/m^2) of the same compound?
Its AUC(0-t) is 59.9 µM·h.

What about the Cmax ([1]; human, plasma, iv, 266 mg/m^2) of the same compound?
The Cmax was 7.8 µM.

And the clearance ([1]; human, plasma, iv, 266 mg/m^2)?
The clearance was 2.5 mL/min/kg.

What about the half-life ([1]; human, plasma, iv, 266 mg/m^2) of the same compound?
The half-life was 10.2 h.

What about the AUC(0-inf) ([1]; human, plasma, iv, 354 mg/m^2) of the same compound?
Its AUC(0-inf) is 180 µM·h.

And the AUC(0-t) ([1]; human, plasma, iv, 354 mg/m^2)?
The AUC(0-t) was 114 µM·h.

What about the Cmax ([1]; human, plasma, iv, 354 mg/m^2) of the same compound?
The Cmax was 17.3 ± 8.5 µM.

And the clearance ([1]; human, plasma, iv, 354 mg/m^2)?
Its clearance is 2.17 mL/min/kg.

What about the half-life ([1]; human, plasma, iv, 354 mg/m^2) of the same compound?
The half-life was 11.5 ± 7.3 h.

And the AUC(0-inf) ([1]; human, plasma, iv, 470 mg/m^2)?
Its AUC(0-inf) is 203 µM·h.

And the AUC(0-t) ([1]; human, plasma, iv, 470 mg/m^2)?
The AUC(0-t) was 143 µM·h.

And the Cmax ([1]; human, plasma, iv, 470 mg/m^2)?
The Cmax was 33.7 µM.

What about the clearance ([1]; human, plasma, iv, 470 mg/m^2) of the same compound?
The clearance was 2 mL/min/kg.

What about the half-life ([1]; human, plasma, iv, 470 mg/m^2) of the same compound?
The half-life was 10.8 h.

What about the “given dose (± SD) recovered as free drug in urine” value ([1]; total urine collected in 24 h, average for all dose levels) of the same compound?
The value was 6.7 ± 3.0%.

And the “dose level of first grade ≥ 2 toxicity” value [2]?
Its value is “DL 6”.

What about the “progressive disease within the first 2 cycles” value (refractory solid tumors; 14 evaluable patients) of the same compound?
Its value is “Eight of the evaluable patients progressed early”.

What about the “patients with best response of stable disease” value (refractory solid tumors; [7]) of the same compound?
Its value is 35%.

What about the “patients with best response of stable disease for >2 cycles (number)” value (refractory solid tumors; [7]) of the same compound?
Its value is 6.

And the “phase 1 reactions” value ([3]; NADPH, 37 °C)?
Its value is “S-oxidation, N-dealkylation, de-iodination, and O-demethylation”.

And the “most active phase 1 reaction” value ([3]; forms catechol 501)?
The value was “O-demethylation”.

What about the cytotoxicity [4] of the same compound?
Its cytotoxicity is “high cytotoxicity”.

And the “growth inhibitory effects in xenografts” value [5]?
The value was “potent and lasting growth inhibitory effects”.

Which “peak in representative ion mass tracing” value [6] does the source give for NCCCn1c(Sc2cc3c(cc2I)OCO3)nc2c(N)ncnc21 [compound 471, de-isopropyl PU-H71] here?
The value was “observed”.

Reference: article PMC6126370 (Investigational new drugs, 2017)
